Here are results for 37 compounds from ChEMBL document CHEMBL4038268, “Methylpyrrole inhibitors of BET bromodomains” (Bioorg Med Chem Lett, 2017).

Activity calls are given as the source filed them. The calls are words filed in the database; no cut-off is given here. Some results are limits rather than exact numbers.

For data set [1], the target named is T1, Bromodomain-containing protein 4 (Homo sapiens, UniProt O60885). Put plainly: Inhibition of BRD4 (unknown origin) expressed in human H1299 cells co-expressing HPV16-LCR/E2 after 24 hrs by Bright Glo-luciferase reporter gene assay. In kind it is cell-based. The method in brief:
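Target-engagement reporter in an H1299-derived line carrying a stably integrated E2 expression cassette and an HPV-LCR-driven luciferase reporter. The read-out is BRD4-dependent E2-mediated transcriptional repression. EC50 is the mean of two measurements.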
(Reporter assays use an easily measured gene product as a stand-in for the process of interest.)

Data set [2] concerns the target T1, Bromodomain-containing protein 4. Put plainly: Binding affinity to His-tagged BRD4 BD1-BD2 (K57 to K550 residues) (unknown origin) after 1 hr by Alexa-647-conjugated probe based TR-FRET assay.
For data set [3], the system named is MX1. The data set can be described thus: Antiproliferative activity against human MX1 cells incubated over 72 hrs by Cell Titre Glo luminescence assay. The data set is classed as functional, cell-based. The note with it: MX1, 72 h. The method in brief: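 Triple-negative breast cancer line MX-1 grown 3 days with compound. Proliferation read with the CellTiter-Glo kit. EC50 is the mean of two measurements.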

Data set [4] relates to Liver. The data set can be described thus: Unbound intrinsic clearance in mouse liver microsomes. The data set is classed as ADME, microsome. In general terms: Liver microsomes are a subcellular fraction often used to study metabolism.
A short description of data set [5]: Permeability of the compound. The data set is classed as physicochemical. The conditions noted are these: not told; read-out: permeability.
Data set [6] has as its target T1, Bromodomain-containing protein 4. Put plainly: Binding affinity to Ile,Leu,Val,Met-[13C-methyl]-labelled BRD4 BD2 (352 to 457 residues) (unknown origin) expressed in Escherichia coli BL21 (DE3) by NMR method.
Data set [7] is described as follows: Oral bioavailability in mouse at 10 mg/kg. In kind it is ADME, organism-based. The note with it: in vivo.
Data set [8] in a line: Half life in mouse at 3 mg/kg, iv. In kind it is ADME, organism-based. The note with it: in vivo.
In data set [9] the test system is Mus musculus. The data set can be described thus: Unbound AUC in mouse at 10 mg/kg, po. The data set is classed as ADME, organism-based. The conditions noted are these: in vivo.

Turning to `Cc1[nH]c(-c2ccccc2Nc2ccccc2)cc1C(N)=O`, in [1], the EC50 was found to be 2800 nM. In data set [2], this compound registered a Ki of 450 nM.

Regarding `Cc1[nH]c(-c2ccccc2N)cc1C(N)=O`, the EC50 in data set [3] and in [1] was greater than 10000 nM throughout. In addition, the affinity in data set [2] corresponds to a Ki of 22000 nM.

Turning to `Cc1[nH]c(-c2ccccc2Oc2ccccc2)c2nc[nH]c(=O)c12`, the EC50 in data set [3] is 1200 nM; in data set [1], 1600 nM. This compound had a CL free in data set [4] greater than 6170 mL/min/kg. The same compound returned a Ki in data set [2] of 1100 nM. Also, the Papp in data set [5] was 100 ×10⁻⁶ cm/s.

Take `CCS(=O)(=O)Nc1ccc(Oc2ccccc2)c(-c2[nH]c(C)c3c(=O)[nH]ncc23)c1`: the values for the EC50 in [3] and in data set [1] were 52 nM and 75 nM, respectively. In [4], this compound came in with a CL free of 800 mL/min/kg. In [2], this compound gave a Ki of 10 nM. For the same compound, in [5], the Papp amounted to 9.5 ×10⁻⁶ cm/s.

Take `Cc1[nH]c(-c2cc(NS(C)(=O)=O)ccc2Oc2ccc(F)cc2F)c2c1C(=O)CCC2`: the EC50 in data set [1] was found to be 75 nM. Also, in data set [2], the affinity, expressed as Ki, was 97 nM.

For `Cc1[nH]c(-c2ccccc2N)c2c1C(=O)CCC2`, in data set [1], the EC50 was determined as 7100 nM. This compound registered a Ki in data set [2] of 9500 nM.

For `Cn1cc(-c2cc(NS(C)(=O)=O)ccc2Oc2ccc(F)cc2F)c2cc[nH]c(=O)c21`, a half-maximal response in [1] (EC50) required 46 nM. Also, in data set [2], the Ki is 17 nM.

In data set [1], `COC(=O)c1ccc(Oc2ccccc2)c(-c2[nH]c(C)c3c2CCCC3=O)c1` registered an EC50 of 2000 nM. Moreover, in data set [2], the Ki was 91 nM.

In turn, `Cc1[nH]c(-c2cc(NS(C)(=O)=O)ccc2Oc2ccccc2)c2c1C(=O)NCC2` gave an EC50 in data set [1] of 120 nM. Besides, affinity in [2] was put at a Ki of 41 nM.

Regarding `Cc1[nH]c(-c2cc(NS(C)(=O)=O)ccc2Oc2ccccc2)c2nc[nH]c(=O)c12`, the EC50 in [1] was 410 nM. This compound also had a Ki in data set [2] of 150 nM.

Regarding `COC(=O)C[C@@H]1N=C(c2ccc(Cl)cc2)c2c(sc(C)c2C)-n2c(C)nnc21`, in data set [2], affinity was put at a Ki of 17 nM.

The compound `Cc1[nH]c(-c2cc(NS(C)(=O)=O)ccc2Oc2ccc(F)cc2F)c2c1C(=O)NCC2` registered a concentration for a half-maximal effect (EC50) in data set [1] of 420 nM. In addition, the Ki in data set [2] was 84 nM.

In [1], `Cc1[nH]c(-c2ccccc2Oc2ccccc2)c2cn[nH]c(=O)c12` yielded an EC50 of 220 nM. For the same compound, the Ki in [2] was 37 nM.

As for `Cc1[nH]c(-c2cc(NS(C)(=O)=O)ccc2Oc2ccccc2)cc1C(N)=O`, the EC50 in data set [1] was found to be 1400 nM. This compound also had a Ki in data set [2] of 280 nM.

With `Cn1cc(-c2ccccc2Oc2ccccc2)c2cc[nH]c(=O)c21`, the values for the EC50 in data set [3] and in data set [1] were 580 nM and 1100 nM, respectively. In data set [4], this compound came in with a CL free of 106700 mL/min/kg. In data set [2], this compound yielded a Ki of 120 nM. Moreover, the Papp in data set [5] was determined as 13 ×10⁻⁶ cm/s.

In [2], `CCS(=O)(=O)Nc1ccc(Oc2ccc(F)cc2F)c(-c2cn(C)c3c(=O)[nH]ccc23)c1` displayed a Ki of 11 nM.

As for `Cc1[nH]c(-c2cc(S(C)(=O)=O)ccc2Oc2ccc(F)cc2F)cc1C(N)=O`, the EC50 turned out to be 3200 nM in data set [3] and 4500 nM in [1]. The compound further came in with a CL free in data set [4] of 100 mL/min/kg. Also, the affinity in data set [2] corresponds to a Ki of 2200 nM.

For `CCNC(=O)c1ccc(Oc2ccccc2)c(-c2[nH]c(C)c3c2CCCC3=O)c1`, the EC50 in [3] and in data set [1] was 1400 nM each time. The compound further showed a Ki in data set [2] of 250 nM.

Take `Cc1[nH]c(-c2cc(NS(C)(=O)=O)ccc2Oc2ccccc2)c2cn[nH]c(=O)c12`: in [1], the EC50 turned out to be 180 nM. For the same compound, the Ki in [2] was determined as 30 nM.

For the compound `Cc1[nH]c(-c2cc(NS(C)(=O)=O)ccc2Oc2ccc(F)cc2F)c2cn[nH]c(=O)c12`, the results for the EC50 in [3] and in data set [1] were 92 nM and 280 nM, respectively. The CL free in [4] was greater than 250 mL/min/kg. The compound also yielded an inhibitory constant (Ki) in [2] of 16 nM. Besides, in data set [5], the Papp was determined as 6.1 ×10⁻⁶ cm/s.

Take `CCOC(=O)c1[nH]c(C)c2c1CCCC2=O`: the result in data set [6] was Active. In [2], this compound displayed a Ki of 25000 nM.

On to `Cc1[nH]c(-c2cc(NS(C)(=O)=O)ccc2Oc2ccc(F)cc2F)cc1C(N)=O`, for which, in data set [1], the EC50 turned out to be 2300 nM. The compound also gave a Ki in data set [2] of 370 nM.

On to `Cc1[nH]c(-c2cc(N)ccc2Oc2ccccc2)cc1C(N)=O`, for which the EC50 in data set [1] came to 880 nM. Besides, the Ki in data set [2] was determined as 420 nM.

The compound `Cc1[nH]c(-c2ccccc2Oc2ccccc2)c2cc[nH]c(=O)c12` had an EC50 in data set [1] of 700 nM. The Ki in data set [2] amounted to 450 nM.

As for `Cn1cc(-c2cc(CS(C)(=O)=O)ccc2Oc2ccc(F)cc2F)c2cc[nH]c(=O)c21`, the CL free in data set [4] came out at 400 mL/min/kg. A half-maximal response in data set [1] (EC50) required 40 nM. This compound displayed a Ki in [2] of 11 nM. For the same compound, the Papp in data set [5] is 40 ×10⁻⁶ cm/s.

As to `Cc1[nH]c(-c2cc(N)ccc2Oc2ccccc2)c2c1C(=O)CCC2`, the EC50 amounted to 230 nM in [3] and 300 nM in data set [1]. Moreover, the affinity in data set [2], expressed as Ki, was 210 nM.

In data set [1], `Cc1[nH]c(-c2ccccc2Oc2ccccc2)c2c1C(=O)NCC2` gave an EC50 of 280 nM. This compound also registered a Ki in [2] of 340 nM.

For the compound `Cc1[nH]c(-c2ccccc2)cc1C(N)=O`, the Ki in data set [2] came to 12000 nM.

As for `CC(=O)c1cc(-c2ccccc2N)[nH]c1C`, in [6], the outcome was Active. The Ki in data set [2] stood at 21000 nM.

Turning to `Cc1[nH]c(-c2cc(S(C)(=O)=O)ccc2Oc2ccc(F)cc2F)c2c1C(=O)CCC2`, the EC50 in data set [3] turned out to be 570 nM; in data set [1], 1400 nM. For the same compound, the CL free in data set [4] is 1400 mL/min/kg. This compound came in with a Ki in data set [2] of 460 nM.

In the case of `Cc1[nH]c(-c2c(N)cccc2Oc2ccccc2)cc1C(N)=O`, the response in [1] was half-maximal at 2100 nM (EC50). In addition, in data set [2], the affinity corresponds to a Ki of 1600 nM.

Take `Cc1[nH]c(-c2cc(S(C)(=O)=O)ccc2Oc2ccc(F)cc2F)c2cn[nH]c(=O)c12`: the EC50 in data set [3] stood at 390 nM; in data set [1], 750 nM. The same compound had a CL free in data set [4] of 617 mL/min/kg. The same compound displayed a Ki in data set [2] of 77 nM. Besides, the Papp in data set [5] worked out at 12 ×10⁻⁶ cm/s.

In the case of `Cn1cc(-c2cc(S(C)(=O)=O)ccc2Oc2ccccc2)c2cc[nH]c(=O)c21`, the EC50 in [1] stood at 91 nM. The compound further gave a Ki in data set [2] of 17 nM.

The compound `Cc1[nH]c(-c2ccccc2Oc2ccccc2)cc1C(N)=O` showed an EC50 in data set [1] of 450 nM. This compound also had a Ki in [2] of 270 nM.

As for `Cc1[nH]c(-c2ccccc2Oc2ccc(Cl)cc2)cc1C(N)=O`, in [1], the midpoint of the response, the EC50, lay at 280 nM. This compound also yielded a Ki in data set [2] of 410 nM.

In [1], `Cc1[nH]c(-c2ccccc2Oc2ccccc2)c2c1C(=O)CCC2` displayed an EC50 of 280 nM. The same compound had a Ki in data set [2] of 440 nM.

In [7], `CCS(=O)(=O)Nc1ccc(Oc2ccc(F)cc2)c(-c2cn(C)c3c(=O)[nH]ccc23)c1` came in with a bioavailability of 33%. In data set [8], this compound had a half-life of 5.6 h. Also, the fAUC in [9] turned out to be 0.06 µM·h. For the same compound, a half-maximal effect in data set [1] (EC50) was put at 47 nM. In data set [2], this compound showed an inhibition constant Ki of 5.5 nM.

As usually defined, the EC50 is the concentration at which the effect is half-maximal. A high value points to weaker potency. Usually Ki stands for the dissociation constant of the complex between target and ligand, obtained from inhibition or displacement. One may read the bioavailability as the share of a dose that reaches the circulation, judged against a reference dose that is usually intravenous. Lower therefore signals little systemic uptake. The half-life is the time in which the quantity being followed falls by half. A high value points to slow decline.
